High-throughput results (PubChem BioAssay)
APP 5'UTR act: activates APP 5'UTR luciferase reporter | SH-SY5Y APP 5'UTR luciferase reporter, luminescence; zero percent = DMSO vehicle wells | activation, % at 2 µM | hit rate 1% among 190,000 | AID 1276;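 active = activation above a set limit, based on mean plus 3 SD of controls, cut at about 140% in these data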
NF-kB expr up: raises NF-kB expression in human neuronal cells. fold change at 12.5 µM. hit rate 1.6% among 190,000. NF-kB reporter expression; active compounds read high. AID 1239; in the data active = fold change above about 3.3
STAT3 inh-1: reduces IL-6 driven STAT3 reporter signal; U3A cells, IL-6 STAT3-luciferase reporter, luminescence; host cell line lacks STAT1; inhibition, % at 5.5 µM; hit rate 0.89% among 190,000; AID 862;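 active = inhibition above the mean inhibition across all screened compounds plus 3 SD, cut at about 44% in these data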
STAT1 blocker: reduces IFN-gamma driven STAT1 reporter signal; inhibition, % at 5.5 µM; hit rate 0.35% among 200,000; AID 920; NIH 3T3 STAT1-luciferase reporter, luminescence;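 active = inhibition above a set limit, the mean inhibition across all tested compounds plus 3 SD, cut at about 34% in these data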
STAT1 act: STAT1 signaling activation; NIH 3T3 STAT1-luciferase reporter, IFN-gamma, luminescence; 100% = IFN-gamma alone, no compound; activation (% of control), % at 5.5 µM; hit rate 2.6% among 200,000;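 active = activation above the screen-wide mean activation plus 3 SD, cut at about 130% in these data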
STAT3 act: STAT3 signaling activation; hit rate 0.91% among 190,000; AID 871; activation (% of control), % at 5.6 µM; U3A cells, IL-6 STAT3-luciferase reporter, luminescence; 100% = signal with IL-6 EC80 alone;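 active = activation above the screen-wide mean of compound activation plus 3 SD, cut at about 130% in these data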
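Material: human U3A cells carrying STAT3-luciferase construct. Measured by: reporter luminescence signal. Timing: compound 1 h, then IL-6 6 h at 37 °C.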
STAT3 inh-2: confirmation of STAT3 signaling inhibitors | shares compounds with STAT3 inh-1 | U3A cells, IL-6 STAT3 luciferase reporter, luminescence; cell line lacks STAT1 | inhibition, % at 5.7 µM | hit rate 45% among 1,200 | AID 1265;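 active = inhibition above the hit cutoff computed for the primary STAT3 screen, cut at about 44% in these data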
NFkB inh STAT3ct: NF-kappaB inhibition in STAT3 inhibitor counter-screen | shares compounds with STAT3 inh-1 | HEK293T NF-kB luciferase reporter, TNF-alpha induced | inhibition, % at 5.7 µM | hit rate 36% among 1,200;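 active = inhibition above the mean of solvent-only control wells plus 3 SD, cutoff set per campaign, cut at about 13% in these data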
STAT1 inh 2: STAT1 inhibition in STAT3 inhibitor counter-screen | AID 1317 | NIH 3T3 STAT1-luciferase reporter, IFN-gamma induced, luminescence | hit rate 27% among 1,200 | shares compounds with STAT3 inh-1 | inhibition, % at 5.7 µM;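 active = inhibition above the mean plus 3 SD of solvent-only control wells, limit set per screening run, cut at about 16% in these data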
A number is an active result; 0 = inactive; - = no result shown. This is a sample that favours compounds with a hit; in the whole collection about 5.1% have one here.

SMILES	APP 5'UTR act	NF-kB expr up	STAT3 inh-1	STAT1 blocker	STAT1 act	STAT3 act	STAT3 inh-2	NFkB inh STAT3ct	STAT1 inh 2
CCOc1ccc(-c2noc(CCC(=O)O)n2)cc1	0	0	59.1	0	0	0	0	23.7	0
COc1cc(C2CC(=O)c3c([nH]c(C(=O)OCCOC(C)C)c3C)C2)cc(OC)c1OC (centres undefined)	0	0	59	0	0	0	46	0	21
COc1ccc(NS(=O)(=O)c2cccc(NC(=O)CCS(=O)(=O)c3ccccc3)c2)cc1	0	0	0	0	0	0	-	-	-
COC(=O)c1ccccc1NC(=O)NCc1ccncc1	0	0	0	0	0	0	-	-	-
COc1ccc(NC(=O)c2ccc(-c3ccc([N+](=O)[O-])cc3)o2)cc1	0	0	0	0	0	0	-	-	-
Cc1cc(N2CCN(c3nc4ccccc4s3)CC2)n2ncnc2n1	0	0	82.7	0	0	0	72.7	24.6	30.4
NNC(=O)c1cccc(COc2ccc(Br)cc2)c1	0	0	79.4	0	0	0	71.1	32.6	31.4
CCOc1ccc(C2CC(c3cccc(OC)c3OC)n3nnnc3N2)cc1Cl (centres undefined)	0	0	0	0	0	0	-	-	-
CCN(CC)S(=O)(=O)c1ccc(NC(=O)c2ccc(N(C)S(C)(=O)=O)cc2)cc1	0	0	80	0	0	0	72	29	0
CCCCCCCn1c2c(c(=N)c3c1CCC3)CCCC2	0	0	81	0	0	0	88	37	28
Cc1occc1C(=O)NNC(=O)c1ccccc1Br	0	0	0	0	0	0	-	-	-
CN(C)/C=C1\C(=O)N(c2ccc(Cl)cc2)CS1(=O)=O	0	0	0	0	0	0	-	-	-
Cc1ccc(C(C(=O)Nc2ccc3c(c2)OCO3)N(C)C(=O)/C=C\c2ccc3c(c2)OCO3)cc1 (centres undefined)	0	0	0	0	0	0	-	-	-
CCN1CCN(C(=O)c2ccc3c(c2)N(Cc2ccc(F)cc2)C(=O)c2ccccc2S3=O)CC1 (centres undefined)	0	0	0	0	0	0	-	-	-
Cc1cc(C)c(C)c(OCC(=O)O/N=C(\N)c2ccccn2)c1	-	0	0	0	0	0	-	-	-
Cc1cc(NC(=O)c2cc(-c3ccco3)on2)nn1Cc1ccc(Cl)cc1	0	0	63.4	0	0	0	57.8	13.3	0
CCSc1nnc2n(N)c(=O)c3ccccc3n12	0	0	0	0	0	0	-	-	-
O=c1c2ccccc2nnn1CSc1nnc(-c2ccc3c(c2)OCO3)o1	0	0	0	0	0	0	-	-	-
CC(=O)/C(=N/Nc1ccccc1)Sc1nnc(C(O)c2ccccc2)n1-c1ccccc1 (centres undefined)	0	0	0	0	0	0	-	-	-
Cc1ccc(OCC(=O)N/N=C/C=C/c2ccco2)cc1C	0	0	0	0	0	0	-	-	-
O=C(Cn1cnc2ccccc2c1=O)Nc1nnc(SCc2ccccc2)s1	0	0	0	0	0	0	-	-	-
Cc1ccc(NC(=O)c2sc3ccccc3c2Cl)nc1	192	0	49	0	0	0	0	0	0
c1ccc(C(Cc2nc(-c3ccncc3)no2)c2ccccc2)cc1	0	0	65	0	0	0	52	0	0
O=C(Cc1ccc(Cl)cc1)Nc1ccncc1	0	0	52	0	0	0	55	17	21
O=C(/C=C/Nc1cccc(O)c1)c1ccccc1	184	6.3	86	0	0	0	65	0	0
COc1ccc(N(C(=O)CCl)C(C(=O)NCCc2ccccc2)c2cccs2)cc1 (centres undefined)	0	0	62	0	0	0	92	0	21
Cc1nc(C)c(C(=O)Nc2ncc([N+](=O)[O-])s2)o1	0	0	67.7	0	0	0	0	0	0
Cc1ccc(N2C(N)=C(C#N)C(c3cc(CN4CCOCC4)cs3)C3=C2CC(C)(C)CC3=O)cc1 (centres undefined)	0	0	0	0	0	0	-	-	-
COc1ccc(CCNc2c(C)c(C)nc3ncnn23)cc1	0	0	82.4	0	0	0	84.6	31.8	25.6
